The source of these data is PubChem BioAssay.

Calls of active or inactive are those of the source.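 Rule for the calls, unless noted: active = potentiation averaged over duplicate wells exceeding buffer-only control mean by more than 3 SD; inactive = the rest.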

Test [1] in a line: nonspecific flux increase, KCNQ1-free cells – parental CHO cells, counter-screen for KCNQ1 potentiator project (AID 493006;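 active = duplicate-averaged activation above buffer control mean plus 5 SD of those controls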). Particulars: parental CHO-K1 cells, FluxOR thallium flux, at 10 µM; stronger effect = higher value. In a few lines: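 Material: untransfected host CHO-K1 cells with FluxOR thallium dye. Timing: overnight 37 °C plating, 90 min RT dye, 20 min compound. Detection: kinetic FluxOR fluorescence, 10 s baseline, 110 s after stimulus. Read-out basis: max-minus-min fluorescence over baseline, percent of buffer-to-R-L3 span. Replicates: duplicate wells per compound, percent values averaged.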
In general terms: Counterscreens check selectivity or assay interference.

Test [2] addresses Potassium voltage-gated channel subfamily KQT member 1 (Homo sapiens) (UniProt P51787). Briefly: enhancement of KCNQ1 channel thallium flux – FluxOR thallium flux, CHO cells, duplicates, confirmation (AID 493007).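 For outcome: cells depolarized by a potassium plus thallium sulfate stimulus after compound.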 The conditions noted are these: KCNQ1 cell line, FluxOR thallium flux fluorescence, at 10 µM; stronger effect = higher value, % of reference activator effect, buffer zero. In a few lines: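 Test system – KCNQ1-expressing CHO cell line · Incubation – FluxOR dye loading 90 min, compound exposure 20 min, room temperature · Detection – FluxOR Tl+ flux fluorescence, 10 s baseline plus 110 s recording · Controls – buffer-only wells as 0% and R-L3 activator as 100%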

The target of test [3] is Potassium voltage-gated channel subfamily KQT member 2 (Rattus norvegicus) (UniProt O88943). As to the kind of experiment: KCNQ2 thallium flux enhancement – KCNQ2-CHO-K1 cells, selectivity assay for KCNQ1 potentiator project (AID 493009;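 active = mean duplicate potentiation above the buffer control mean plus 5 SD of buffer wells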;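 note: assay conditions were tuned for KCNQ1 rather than KCNQ2 modulators; signal is max minus min fluorescence divided by baseline after thallium stimulus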). Particulars: FluxOR thallium flux fluorescence, at 10 µM; stronger effect = higher value, scaled: buffer 0, activator control 100.
Sequence of Potassium voltage-gated channel subfamily KQT member 2 (Rattus norvegicus) (O88943 whole entry, looked up): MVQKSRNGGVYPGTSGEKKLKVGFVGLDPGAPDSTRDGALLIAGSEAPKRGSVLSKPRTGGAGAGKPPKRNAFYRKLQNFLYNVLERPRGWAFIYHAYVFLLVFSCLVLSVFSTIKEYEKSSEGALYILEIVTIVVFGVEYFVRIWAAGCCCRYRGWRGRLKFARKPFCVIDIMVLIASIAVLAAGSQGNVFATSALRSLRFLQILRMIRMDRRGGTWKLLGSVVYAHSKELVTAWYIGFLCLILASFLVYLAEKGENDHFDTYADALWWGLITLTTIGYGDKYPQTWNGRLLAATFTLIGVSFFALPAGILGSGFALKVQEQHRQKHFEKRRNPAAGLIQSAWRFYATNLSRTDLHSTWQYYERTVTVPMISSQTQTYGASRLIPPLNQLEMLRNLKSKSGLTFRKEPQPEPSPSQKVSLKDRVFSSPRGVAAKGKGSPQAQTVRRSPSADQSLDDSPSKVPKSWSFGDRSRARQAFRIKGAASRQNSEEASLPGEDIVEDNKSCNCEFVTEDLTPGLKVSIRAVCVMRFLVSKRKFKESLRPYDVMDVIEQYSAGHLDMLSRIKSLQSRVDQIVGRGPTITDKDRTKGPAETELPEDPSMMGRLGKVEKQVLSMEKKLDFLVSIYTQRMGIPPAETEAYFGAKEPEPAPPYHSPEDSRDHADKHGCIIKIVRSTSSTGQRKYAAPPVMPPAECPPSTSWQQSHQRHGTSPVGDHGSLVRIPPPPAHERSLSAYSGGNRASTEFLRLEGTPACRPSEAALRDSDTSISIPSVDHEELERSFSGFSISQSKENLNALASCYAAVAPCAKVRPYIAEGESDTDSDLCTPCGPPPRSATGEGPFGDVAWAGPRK
The target of test [4] is Potassium voltage-gated channel subfamily KQT member 1 (Homo sapiens) (UniProt P51787). As to the kind of experiment: KCNQ1 activators by electrophysiology – IonWorks patch clamp, KCNQ1-CHO cells, orthogonal assay for KCNQ1 potentiator project, confirmation (AID 493184;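 active = current rise at least 3 SD above the untreated control mean in each of two repeat wells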). The conditions noted are these: automated patch clamp current, at 10 µM; stronger effect = higher value. The procedure, abridged: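 Read-out: Percent current increase versus pre-compound level | Assay system: CHO cells carrying KCNQ1 | Measured by: Automated perforated-patch electrophysiology | Medium: External bath solution at pH 7.4 | Dosing: One dose, 10 µM final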
Sequence of Potassium voltage-gated channel subfamily KQT member 1 (Homo sapiens) (P51787 whole entry, looked up): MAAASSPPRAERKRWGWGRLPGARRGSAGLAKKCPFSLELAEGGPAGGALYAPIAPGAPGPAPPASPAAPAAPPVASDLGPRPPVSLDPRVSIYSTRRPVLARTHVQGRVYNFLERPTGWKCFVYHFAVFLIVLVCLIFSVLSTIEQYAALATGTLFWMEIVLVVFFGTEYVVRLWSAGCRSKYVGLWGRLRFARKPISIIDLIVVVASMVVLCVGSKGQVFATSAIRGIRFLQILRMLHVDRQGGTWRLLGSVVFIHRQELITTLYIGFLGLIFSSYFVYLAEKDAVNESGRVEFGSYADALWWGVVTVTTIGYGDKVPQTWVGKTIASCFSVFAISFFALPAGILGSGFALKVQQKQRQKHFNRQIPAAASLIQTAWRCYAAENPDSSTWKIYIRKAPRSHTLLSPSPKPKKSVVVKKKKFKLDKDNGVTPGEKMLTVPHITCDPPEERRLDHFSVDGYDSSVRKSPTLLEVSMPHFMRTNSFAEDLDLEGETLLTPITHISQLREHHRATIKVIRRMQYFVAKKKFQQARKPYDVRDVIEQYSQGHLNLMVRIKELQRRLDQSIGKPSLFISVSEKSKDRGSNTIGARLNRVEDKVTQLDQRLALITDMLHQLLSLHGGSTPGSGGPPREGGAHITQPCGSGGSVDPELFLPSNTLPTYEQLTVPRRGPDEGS
In general terms: The patch-clamp technique gives a direct electrical read-out from membranes.

In test [5] the target is Potassium voltage-gated channel subfamily E member 1 (Homo sapiens) + Potassium voltage-gated channel subfamily KQT member 1 (Homo sapiens) (UniProt P15382+P51787). As to the kind of experiment: KCNQ1-E1 channel activation – thallium flux, CHO-K1 KCNQ1/E1 cells, selectivity assay for KCNQ1 potentiator project, confirmation (AID 493186;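 active = mean duplicate activation above the buffer control mean plus 5 SD of those controls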). The conditions noted are these: FluxOR thallium flux, at 10 µM; stronger effect = higher value. In a few lines: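 Test system: CHO-K1 cells with KCNQ1/E1; dosing: one test concentration; signal: FluxOR Tl+ flux fluorescence, kinetic read; incubation: 90-min dye loading then 20-min compound exposure, both at room temperature; read-out basis: percent of R-L3 effect over buffer; replication: duplicate wells per compound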
Sequence of Potassium voltage-gated channel subfamily E member 1 (Homo sapiens) + Potassium voltage-gated channel subfamily KQT member 1 (Homo sapiens) (P51787 whole entry, looked up): as the sequence (P51787 whole entry, looked up) above

Turning to `Cc1cc(C)nc(N/N=C/c2cccc3ccccc23)n1`, the result in test [1], in test [2], in test [3], in test [4] and in test [5] was inactive.
As to `CCOc1cc(CN2CCN(C(=O)CC(C)C)CC2)ccc1OC`, the outcome in test [1], in test [3], in test [4] and in test [5] was inactive. Besides, the potentiation in test [2] was 23.5% (active).
For `CCCCOC(=O)c1ccc(NC(=S)NC(=O)c2ccco2)cc1`, the outcome in test [1], in test [2], in test [3], in test [4] and in test [5] was inactive.
On to `CCCn1c(N)c(C(=O)CSc2nc3ccccc3c(=O)n2Cc2ccccc2)c(=O)[nH]c1=O`, for which the outcome in test [1], in test [2], in test [3], in test [4] and in test [5] was inactive.
Regarding `COc1ccc(OCCCC(=O)NNC(=O)CCN2CCN(c3ccccc3)CC2)cc1`, the outcome in test [1], in test [4] and in test [5] was inactive. The potentiation in test [2] is 19% (active); in test [3] it was 142% (active).
Take `Cc1ccc(/C(O)=C/C(=O)C(=O)NNC(=O)C(O)(c2ccccc2)c2ccccc2)cc1`: the result in test [1], in test [2], in test [3], in test [4] and in test [5] was inactive.
On to `CCN(CC(=O)Nc1c(F)cccc1F)C(=O)C1CCN(C(=O)c2ccc(Cl)cc2)CC1`, for which the result in test [1], in test [2], in test [3], in test [4] and in test [5] was inactive.
In the case of `COc1cc(-c2noc(C)c2-c2ccc(N(C)C)nc2)cc(OC)c1OC`, the result in test [1], in test [2], in test [3], in test [4] and in test [5] was inactive.
For `COc1cccc(/C=N/n2c(SC)nnc2-c2ccccc2)c1O`, the outcome in test [1], in test [2], in test [3], in test [4] and in test [5] was inactive.
`O=C(CSc1nnc(NC(=O)C2CCC2)s1)Nc1ccc(N2CCOCC2)cc1`: the result in test [1], in test [2], in test [3], in test [4] and in test [5] was inactive.
`CNCC/C=C1/c2ccccc2CSc2ccccc21`: the outcome in test [1], in test [2], in test [3], in test [4] and in test [5] was inactive.
In the case of `O=C1C(Nc2ccc(O)cc2)=C/C(=N/S(=O)(=O)c2cccs2)c2ccccc21`, the result in test [1], in test [3], in test [4] and in test [5] was inactive. Besides, the potentiation in test [2] is 17.5% (active).
As for `O=C(NC(=S)N1CCCCCC1)c1ccccc1Cl`, the result in test [1], in test [4] and in test [5] was inactive. For the same molecule, the potentiation in test [2] is 25% (active); in test [3] it was 146% (active).
As to `COc1ccc(C(=O)/C=C/C(=O)N(CC(=O)NC2CCCCC2)Cc2cccs2)c(O)c1`, the outcome in test [1], in test [2], in test [3], in test [4] and in test [5] was inactive.
For `COc1ccc(NC(=S)NCCC(c2ccccc2)c2ccccc2)c(OC)c1`, the result in test [1], in test [3], in test [4] and in test [5] was inactive. Besides, in test [2], the potentiation is 72.5% (active).
In the case of `CCCCNC(=O)CCc1c(C)nc2c(c(C)nn2-c2ccccc2)c1C`, the result in test [1], in test [2], in test [3], in test [4] and in test [5] was inactive.
Take `Cc1[nH]nc(SCC(=O)N2CCCCC2)c1[N+](=O)[O-]`: the result in test [1], in test [2], in test [3], in test [4] and in test [5] was inactive.
On to `Cc1ccc(N(C(=O)Cn2nnc(-c3ccccc3F)n2)C(C(=O)NC2CCCC2)c2ccncc2)cc1` (stereo not given), for which the result in test [1], in test [2], in test [3], in test [4] and in test [5] was inactive.
Regarding `CC(=O)C[C@H]1c2cc(C(F)(F)F)ccc2S(=O)(=O)N1C1CCCCC1`, the result in test [1], in test [3], in test [4] and in test [5] was inactive. Moreover, the potentiation in test [2] was 74% (active).
`O=C(NC1CCCC1)C(=O)N(Cc1cccnc1)C(C(=O)NC1CCCC1)c1ccco1` (stereo not given): the outcome in test [1], in test [3], in test [4] and in test [5] was inactive. In test [2], the potentiation is 35% (active).
Turning to `O=C(NC(=S)Nc1cccc([N+](=O)[O-])c1)c1ccco1`, the result in test [1], in test [2], in test [3], in test [4] and in test [5] was inactive.
In the case of `Cc1ccc(CCNC(=O)C2CC(c3cccc(F)c3)=NO2)cc1` (stereo not given), the outcome in test [1], in test [2], in test [3], in test [4] and in test [5] was inactive.
For the molecule `Cc1cc(C)cc(-n2c(C)cc(/C=C3\C(=N)N4N=C(CC(C)C)SC4=NC3=O)c2C)c1`, the outcome in test [1], in test [3], in test [4] and in test [5] was inactive. The potentiation in test [2] was 21.5% (active).
For `O=C(O)CCn1c(-c2ccccc2)cc2ccccc21`, the outcome in test [1], in test [2], in test [3], in test [4] and in test [5] was inactive.
For `CCOC(=O)c1cc(C)sc1NC(=O)CN1CCN(C(=O)c2ccco2)CC1`, the outcome in test [1], in test [3], in test [4] and in test [5] was inactive. In addition, in test [2], the potentiation is 17.5% (active).
With `N#Cc1ccc(Cl)cc1NC(=O)COC(=O)[C@H](CCC(N)=O)NC(=O)c1ccc(F)cc1`, the outcome in test [1], in test [2], in test [3], in test [4] and in test [5] was inactive.
As for `CCOC(=O)c1c(C)[nH]sc1=S`, the result in test [1], in test [3], in test [4] and in test [5] was inactive. In addition, the potentiation in test [2] is 18% (active).
As for `COc1ccccc1C(=O)NNC(=O)c1nn(Cc2ccccc2)c(=O)c2ccccc12`, the result in test [1], in test [2], in test [3], in test [4] and in test [5] was inactive.
Regarding `CCOC(=O)Cn1c(C(=O)OCC)cc2sccc21`, the result in test [1], in test [3], in test [4] and in test [5] was inactive. Besides, in test [2], the potentiation was 35.5% (active).
